{"data": "Published values collected from several papers", "note": "Compare with care: the assays were run in different laboratories."}
{"Compound": "O=C(Cn1ccnc1[N+](=O)[O-])NCc1ccccc1", "organism": "Trypanosoma cruzi", "test": "parasite growth, absorbance", "system": "MRC5", "conditions": "intracellular, amastigote", "measurement": "IC50", "value": "2 to 5 µM"}
{"Compound": "Cc1ccc(Cn2cc(C(=O)NN)c(=O)c3cc(Oc4ccccc4)ccc32)cc1", "organism": "Trypanosoma cruzi", "test": "parasite growth", "system": "MRC5", "conditions": "intracellular, amastigote", "measurement": "EC50", "value": "44 µM"}
{"Compound": "CN1CCN(c2cnc3c(cc(C(=O)NCc4ccc(Cl)cc4)c(=O)n3CC(=O)N3CC(C)(F)C3)n2)C1=O", "organism": "Human betaherpesvirus 5", "test": "viral replication, inhibitor", "system": "AD169", "measurement": "EC50", "value": "0.13 µM"}
{"Compound": "CN(C)c1cc(NC(=O)Cc2ncccn2)c(O)c2c1C[C@H]1C[C@H]3[C@H](N(C)C)C(O)=C(C(N)=O)C(=O)[C@@]3(O)C(O)=C1C2=O", "organism": "Mycobacterium tuberculosis", "test": "microbial growth, broth dilution", "system": "H37RV", "conditions": "7 days, pH 7.4", "measurement": "MIC", "value": "0.8 µg/mL"}
{"Compound": "OC(Cn1cncn1)(Cn1cncn1)c1ccc(F)cc1F", "organism": "Trypanosoma cruzi", "test": "parasite growth, resazurin", "conditions": "24 h, trypomastigote", "measurement": "IC50", "value": "23.6 µM"}
{"Compound": "CN(C)c1cc(NC(=O)Cc2cncnc2)c(O)c2c1C[C@H]1C[C@H]3[C@H](N(C)C)C(O)=C(C(N)=O)C(=O)[C@@]3(O)C(O)=C1C2=O", "organism": "Mycobacterium tuberculosis", "test": "microbial growth, broth dilution", "system": "H37RV", "conditions": "7 days, pH 7.4", "measurement": "MIC", "value": "0.4 µg/mL"}
{"Compound": "O=C(Cn1ccnc1[N+](=O)[O-])NCc1ccccc1", "organism": "Trypanosoma cruzi", "test": "parasite growth", "system": "MRC5", "conditions": "intracellular, amastigote", "measurement": "EC50", "value": "1.6 µM"}
{"Compound": "CC1(F)CN(C(=O)Cn2c(=O)c(C(=O)NCc3ccc(Cl)cc3)cc3nc(N4CCN(CC(=O)O)C4=O)cnc32)C1", "organism": "Human betaherpesvirus 5", "test": "viral replication, inhibitor", "system": "AD169", "measurement": "EC50", "value": "1.27 µM"}
